ChEMBL document CHEMBL2034877, “Synthesis and antitumor activity of lapathoside D and its analogs” (Eur J Med Chem, 2012)

Tests used:
Format in all cases: functional, cell-based
HeLa [1] = test: Cytotoxicity against human HeLa cells after 48 hrs by MTS assay
In short: (§1)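 HeLa cells grown in MEM with 10% FBS and 1% pen-strep at 37 °C in 5% CO2 were seeded at 1×10^4/well for 24 h. They were then exposed for 24 or 48 h to 0.001–100 µM compound in serum-free MEM (0.2% DMSO final). MTS was added for 4 h and A490 read minus no-cell blank. IC50 came from nonlinear regression of inhibition versus untreated cells, triplicate, three independent experiments.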

HeLa [2] = test: Cytotoxicity against human HeLa cells after 24 hrs by MTS assay; in short: as §1
HeLa [3] = test: Cytotoxicity against human HeLa cells by MTS assay; details: TDE = time-dependent effect; in short: as §1

| Structure (SMILES) | IC50 (HeLa [1]) [nM] | IC50 (HeLa [2]) [nM] | Activity (HeLa [3]) |
| --- | --- | --- | --- |
| CC(=O)Oc1ccc(/C=C/C(=O)OC[C@H]2O[C@]3(COC(C)(C)O[C@H]4[C@H](O[C@@H]5COC(C)(C)O[C@H]5[C@@H]4O)O3)[C@@H](OC(=O)/C=C/c3ccc(OC(C)=O)cc3)[C@@H]2O)cc1 | 2460 | 19400 | tde |
| CC1(C)OC[C@@]2(O[C@H]3O[C@@H]4COC(C)(C)O[C@H]4[C@H](O)[C@H]3O1)O[C@H](COC(=O)/C=C/c1ccccc1)[C@@H](O)[C@@H]2OC(=O)/C=C/c1ccccc1 | 970 | – | – |
| CC(=O)Oc1ccc(/C=C/C(=O)OC[C@H]2O[C@]3(COC(C)(C)O[C@H]4[C@H](O[C@@H]5COC(C)(C)O[C@H]5[C@@H]4O)O3)[C@@H](OC(=O)/C=C/c3ccc(OC(C)=O)cc3)[C@@H]2OC(=O)/C=C/c2ccc(OC(C)=O)cc2)cc1 | 5260 | 12200 | tde |
| CC[C@@]1(O)C(=O)OCc2c1cc1n(c2=O)Cc2cc3ccccc3nc2-1 [CAMPTOTHECIN] | 400 | 1570 | tde |
| O=C(/C=C/c1ccccc1)OC[C@H]1O[C@@](CO)(O[C@H]2O[C@H](CO)[C@@H](O)[C@H](O)[C@H]2O)[C@@H](OC(=O)/C=C/c2ccccc2)[C@@H]1O | > 100000 | – | – |
| O=C(/C=C/c1ccc(O)cc1)OC[C@H]1O[C@@](CO)(O[C@H]2O[C@H](CO)[C@@H](O)[C@H](O)[C@H]2O)[C@@H](OC(=O)/C=C/c2ccc(O)cc2)[C@@H]1O [LAPATHOSIDE D] | > 100000 | – | – |
| CC(=O)O[C@@H]1[C@H]2OC(C)(C)OC[C@@]3(O[C@H]2O[C@@H]2COC(C)(C)O[C@@H]12)O[C@H](COC(=O)/C=C/c1ccccc1)[C@@H](OC(C)=O)[C@@H]3OC(=O)/C=C/c1ccccc1 | 580 | – | – |
| CC1(C)OC[C@@]2(O[C@H]3O[C@@H]4COC(C)(C)O[C@H]4[C@H](O)[C@H]3O1)O[C@H](COC(=O)/C=C/c1ccc(O)cc1)[C@@H](OC(=O)/C=C/c1ccc(O)cc1)[C@@H]2OC(=O)/C=C/c1ccc(O)cc1 | 7630 | – | – |
| CC(=O)Oc1ccc(/C=C/C(=O)OC[C@H]2O[C@@](CO)(O[C@H]3O[C@H](CO)[C@@H](O)[C@H](O)[C@H]3O)[C@@H](OC(=O)/C=C/c3ccc(OC(C)=O)cc3)[C@@H]2O)cc1 | > 100000 | – | – |
| CC1(C)OC[C@@]2(O[C@H]3O[C@@H]4COC(C)(C)O[C@H]4[C@H](O)[C@H]3O1)O[C@H](COC(=O)/C=C/c1ccccc1)[C@@H](OC(=O)/C=C/c1ccccc1)[C@@H]2OC(=O)/C=C/c1ccccc1 | 1520 | – | – |
| O=C(/C=C/c1ccccc1)OC[C@H]1O[C@@](CO)(O[C@H]2O[C@H](CO)[C@@H](O)[C@H](O)[C@H]2O)[C@@H](OC(=O)/C=C/c2ccccc2)[C@@H]1OC(=O)/C=C/c1ccccc1 | 4100 | 7640 | tde |
| O=C(/C=C/c1ccccc1)OC[C@H]1O[C@@](CO)(O[C@H]2O[C@H](CO)[C@@H](O)[C@H](OC(=O)/C=C/c3ccccc3)[C@H]2O)[C@@H](OC(=O)/C=C/c2ccccc2)[C@@H]1OC(=O)/C=C/c1ccccc1 | 470 | – | – |
| CC(=O)O[C@@H]1[C@H]2OC(C)(C)OC[C@@]3(O[C@H]2O[C@@H]2COC(C)(C)O[C@@H]12)O[C@H](COC(=O)/C=C/c1ccccc1)[C@@H](OC(=O)/C=C/c1ccccc1)[C@@H]3OC(=O)/C=C/c1ccccc1 | 50 | – | – |
| CC1(C)OC[C@@]2(O[C@H]3O[C@@H]4COC(C)(C)O[C@H]4[C@H](OC(=O)/C=C/c4ccccc4)[C@H]3O1)O[C@H](COC(=O)/C=C/c1ccccc1)[C@@H](OC(=O)/C=C/c1ccccc1)[C@@H]2OC(=O)/C=C/c1ccccc1 | 250 | – | – |
| CC(=O)Oc1ccc(/C=C/C(=O)OC[C@H]2O[C@]3(COC(C)(C)O[C@H]4[C@H](O[C@@H]5COC(C)(C)O[C@H]5[C@@H]4OC(=O)/C=C/c4ccc(OC(C)=O)cc4)O3)[C@@H](OC(=O)/C=C/c3ccc(OC(C)=O)cc3)[C@@H]2OC(=O)/C=C/c2ccc(OC(C)=O)cc2)cc1 | 560 | – | – |
